An excerpt weighted towards active compounds, which were near 3.5% of everything screened.
RGS4 inh – inhibitors of human RGS4; P49798; HEK293 M3R/RGS4 inducible, Fluo-4 calcium flux; active compounds read high; triggered by carbachol at its EC20; B-score at 10 µM; hit rate 0.45% among 310,000;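 active = B-score, a plate-corrected calcium signal, over three deviations above library mean, with baseline fluorescence within five deviations of library mean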;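 note: RGS4 expression induced by doxycycline in cells with stable M3 receptor; B-score is computed from the integrated fluorescence ratio over baseline after carbachol; higher B-score means a larger calcium signal and so more RGS4 inhibition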
Target sequence (P49798 whole entry, looked up): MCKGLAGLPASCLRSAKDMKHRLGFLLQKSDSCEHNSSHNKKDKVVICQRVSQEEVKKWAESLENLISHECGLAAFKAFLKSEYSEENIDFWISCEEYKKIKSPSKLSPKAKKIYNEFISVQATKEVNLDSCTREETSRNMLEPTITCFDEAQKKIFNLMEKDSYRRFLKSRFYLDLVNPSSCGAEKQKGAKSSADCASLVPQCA
MrgX1 antag – blocks BAM8-22 activation of human MrgX1 receptor; B-score at 10 µM; hit rate 1.3% among 310,000; MRGX1-HEK293 calcium flux, Fluo-4, BAM8-22 antagonism; active compounds read low; AID 588676; Q96LB2;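 active = calcium-response B-score plate-corrected more than 3 library SD below zero, starting fluorescence within 5 deviations, no agonist response on first addition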;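 note: peak minus trough fluorescence over baseline after final BAM8-22 challenge near maximal dose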
Target sequence (Q96LB2 whole entry, looked up): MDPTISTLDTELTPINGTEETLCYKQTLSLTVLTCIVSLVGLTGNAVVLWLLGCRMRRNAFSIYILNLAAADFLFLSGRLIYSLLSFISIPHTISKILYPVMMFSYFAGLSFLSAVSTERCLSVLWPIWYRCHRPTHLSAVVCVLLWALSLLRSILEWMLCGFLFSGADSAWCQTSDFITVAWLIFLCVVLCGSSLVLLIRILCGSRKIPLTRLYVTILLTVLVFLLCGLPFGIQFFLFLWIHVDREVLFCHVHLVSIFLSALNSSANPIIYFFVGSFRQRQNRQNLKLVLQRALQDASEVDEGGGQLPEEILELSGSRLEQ
MrgX1 ag – agonists of human MrgX1 receptor | Q96LB2 | MrgX1-HEK293 cells, Fluo-4 calcium fluorescence, agonist mode; active compounds read high | B-score at 10 µM | hit rate 0.44% among 310,000;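 active = calcium response B-score plate-corrected fluorescence ratio at least 3 library SD, with starting fluorescence B-score inside 5 SD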
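Test system: Stable human MrgX1 HEK293 cell line | Schedule: Overnight plating before 1 h dye loading | Read-out basis: Baseline-normalised fluorescence change ratio, B-scored | Detection: Kinetic calcium dye fluorescence, Fluo-4 NW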
MrgX1 PAM – allosterically activates human MrgX1 receptor signaling | MrgX1-HEK293, Fluo-4 calcium flux, FDSS; active compounds read high | B-score at 10 µM | hit rate 0.63% among 310,000 | AID 588675;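 active = plate-corrected calcium response at least 3 library SD above typical, normal starting fluorescence, not activating the receptor alone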;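 note: compound read alongside a low EC10 to EC30 dose of BAM8-22 agonist; peak minus trough fluorescence over baseline measured at the second addition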
RGS4 act – potentiators or activators of RGS4 | HEK293 M3R/inducible RGS4, carbachol calcium flux Fluo4; active compounds read low | B-score at 10 µM | hit rate 0.92% among 310,000;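 active = B-score of the integrated calcium signal more than 4 SD below the library mean, with starting fluorescence not abnormally high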;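 note: negative B-score means reduced calcium response which marks RGS4 activation or potentiation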
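test system = M3R-expressing HEK293 line, RGS4 induced by doxycycline | probe or stimulus = carbachol at ECmax as muscarinic agonist stimulus | timing = dye loading 30 min 37 °C, buffer rest 30 min RT | signal = calcium dye Fluo4 fluorescence | evaluation = B score from integrated fluorescence ratio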
A number is an active result; . = inactive; / = no result given.

SMILES	RGS4 inh	MrgX1 antag	MrgX1 ag	MrgX1 PAM	RGS4 act
COCc1cccc(C(=O)NC(c2ccccc2)c2ccccc2)c1	.	.	.	.	.
CCOC(=O)c1c(-n2cnnn2)sc2c1CCCC2	.	.	.	.	.
COc1ccc(-c2nc(CSCC(=O)NCc3ccco3)c(C)o2)cc1	.	-5.4	.	.	.
CNc1c(NS(=O)(=O)c2ccc(Cl)s2)c(=O)oc2ccccc12	.	.	.	.	.
O=C(NC(=S)NNC(=O)c1ccccc1O)c1ccc([N+](=O)[O-])cc1	.	.	.	.	.
CCOC(=O)C1CCN(c2cc3c(cc2NC(=O)c2ccc(OC)c(OC)c2)n(C)c(=O)n3C)CC1	.	.	.	.	.
Cc1ccc(-c2cc(C(=O)Nc3ccccc3C)c3ccccc3n2)o1	.	-4.8	.	.	.
CCOc1ccccc1NC(=S)NC(=O)CCCOc1ccc(Cl)cc1Cl	.	.	.	.	-7.3
O=C(O)c1cc([N+](=O)[O-])ccc1N1CCC(Cc2ccccc2)CC1	.	.	39.8	.	.
O=C(Nc1ccc(N2CCOCC2)cc1)c1ccc2nc(-c3ccco3)c(-c3ccco3)nc2c1	.	.	.	.	.
O=[N+]([O-])c1ccc(OCC(O)CN(C2CCCCC2)C2CCCCC2)cc1 (stereo unspecified)	.	.	.	.	.
Cn1ccsc1=NC(=O)c1cccc(OC(F)F)c1	.	.	.	.	.
CCOC(=O)C1=C(COC(=O)/C=C/c2cccc(Cl)c2)NC(=O)NC1C (stereo unspecified)	.	.	.	.	.
CCc1ccc(C(C)NC(=S)NC2CCCCC2)cc1 (stereo unspecified)	.	.	.	.	.
CCc1nnc(NC(=O)CCC(=O)Nc2ccc(Cl)cc2)s1	.	.	.	.	.
CN(C)c1ccc(NC(=O)C[n+]2ccccc2)cc1	.	.	.	.	.
O=C(CSc1nnc(-c2ccncc2)n1-c1ccccc1)NC1CC1	.	.	.	.	.
CCOc1ccc(-c2c(C(=O)N/N=C/c3ccoc3)nnn2-c2nonc2N)cc1	.	.	.	.	.
Cc1c(Br)c(C(=O)NNC(=O)c2ccc(C(C)(C)C)cc2)nn1C	.	.	.	.	.
COc1ccc(-c2csc(NC(=O)c3ccc(OCC(=O)N4CCOCC4)c(OC)c3)n2)cc1	.	-5.1	.	.	.
N#Cc1c(-c2ccccc2)cc(C2CC2)nc1N	.	.	.	.	.
CCCc1cc(-c2[nH]ncc2-c2ccc3c(c2)OCCCO3)c(O)cc1O	.	.	.	.	-7.9
COc1cc(C(=O)N(C)CC(=O)Nc2cccc(F)c2)ccc1OCc1ccccc1	.	.	.	.	.
O=C(N/N=C/c1ccccc1F)c1cccc(NC(=O)c2ccccc2Cl)c1	.	.	.	8.4	.
C[C@H](O)c1[nH]c2cc(F)ccc2c1[C@H](C)O	.	.	.	.	.
SMILES	RGS4 inh	MrgX1 antag	MrgX1 ag	MrgX1 PAM	RGS4 act
COc1ccccc1C(=O)N1CCN(Cc2cccnc2)CC1	.	.	.	.	.
CC(=O)Nc1cc(C(=O)N2CCc3ccccc3C2)ccc1Sc1ccc(Cl)cc1	.	.	.	.	-8
Cc1ccc(C(=O)N2CCN=C2SCc2ccc([N+](=O)[O-])cc2)cc1	.	-7.1	.	.	.
O=C(COC(=O)c1ccccc1OC(F)F)Nc1ccc2[nH]c(=O)[nH]c2c1	.	.	.	.	.
CCOC(=O)c1c(NC(=O)CSc2nnc(-c3cccc(C)c3)n2CC)sc(C(C)=O)c1C	.	.	.	.	-7
COc1ccc(C(=O)Nc2c(N)nc(SCC(=O)Nc3ccc(NC(C)=O)cc3)[nH]c2=O)cc1	.	-4.92	.	.	.
CCOc1ccc(OCC)c(NC(=O)CSc2nnc(C3CC3)n2CC)c1	.	.	.	.	.
CCn1c(=NC(=O)CS(=O)(=O)c2ccc(C)cc2)sc2cccc(OC)c21	.	.	.	.	.
Cc1ccnc(N/C=C(\C#N)c2nc(-c3cccc(Br)c3)cs2)c1	.	.	36	.	.
O=C(Nc1ccccc1C(F)(F)F)N1CCN(C(c2ccccc2)c2ccccc2)CC1	.	-7.15	.	.	.
COc1ccc(CCNC(=O)CCOc2cc(C)ccc2C)cc1OC	.	.	.	.	.
C/C(=N\Nc1ccc([N+](=O)[O-])cc1)c1ccc(O)cc1	.	-5.57	.	.	.
O=C(CSc1nc(=O)[nH]c2c1CCCC2)Nc1cc(C(F)(F)F)cc(C(F)(F)F)c1	.	.	.	.	.
COc1ccc(NC(=O)CN(C)C(=O)c2cccc3ccccc23)cc1	.	.	.	.	.
CC(C)N1CCc2c(sc(NC(=O)c3ccc4ccccc4c3)c2C(N)=O)C1	.	.	.	.	.
O=C(/C=C/c1cc(Br)ccc1O)c1ccco1	.	.	38.9	.	.
Cc1ccc(C(=O)Nc2c(N)nc(SCC(=O)Nc3cc(C)on3)[nH]c2=O)cc1	.	-6.36	.	.	.
CC(OC(=O)/C=C/c1ccc(Br)cc1)C(=O)N1CCOCC1 (stereo unspecified)	.	-8	.	.	.
CN(C)c1nccc(N(Cc2ccccc2)Cc2ccccc2)c1C#N	.	.	.	.	-7
CCn1c(=NC(=O)c2ccc(S(=O)(=O)N(C)C)cc2)sc2cccc(OC)c21	.	.	.	.	-7.16
CC(=O)Nc1ccc(S(=O)(=O)NNC(=O)c2sc(=S)n(C)c2C)cc1	.	-4.6	.	.	.
O=C(O)CCCCCN1C(=O)C2CCCCC2C1=O (stereo unspecified)	.	.	.	.	.
O=c1oc2ccccc2cc1-c1csc(NN=C2CCCCC2)n1	.	.	.	.	-7.5
O=C(NC(C(=O)N/N=C/c1cccnc1)c1n[nH]c(=O)c2ccccc12)c1ccccc1 (stereo unspecified)	.	.	36	.	.
COc1ccccc1-c1coc2cc(O)cc(O)c2c1=O	.	.	34	.	.
O=S(=O)(c1ccc(F)c(F)c1)N1CCN(c2ccccn2)CC1	.	.	.	.	.
O=C(NNC(=S)NC(=O)c1ccccc1Cl)c1cccc([N+](=O)[O-])c1	.	.	103	.	.
O=C(Cc1ccc(Cl)cc1)NNC(=O)C1CC=CCC1C(=O)O (stereo unspecified)	.	.	.	.	.
COc1ccc2c(c1)c(=O)c(C(=O)c1ccc(C)cc1)cn2CC(=O)Nc1ccc(F)cc1	.	.	.	.	.
